Data on 1 protein can be found in ChEMBL document CHEMBL1123412, “Thiopurine methyltransferase: structure-activity relationships for benzoic acid inhibitors and thiophenol substrates” (J Med Chem, 1986).

Assay type in all cases: tissue-based
Substrate in series [1]: Sc1ccc(Cl)cc1
The experiment in a line: (§1) Apparent binding constant for purified human kidney TPMT. A digest of the protocol: (§2)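 Enzyme purified >300-fold from human kidney (100000g supernatant, ammonium sulfate, DEAE-A25, Sephadex G-100). The thiophenol replaced 6-MP as methyl acceptor, with 25 μM [14C-methyl]AdoMet at pH 6.7 and 37 °C for 30 min. Stopped with borate pH 10, extracted, scintillation counted. Five or more concentrations near Km in triplicate, at least twice. Apparent Km by Wilkinson method, averaged.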

Substrate in series [2]: O=[N+]([O-])c1ccc(S)cc1
The description is as §1. A digest of the protocol:
as §2

Substrate in series [3]: Sc1ccc(Br)cc1
Described as §1. A digest of the protocol:
as §2

Substrate in series [4]: O=C(O)c1ccccc1S
The description is as §1. In outline: as §2

Substrate in series [5]: Nc1ccccc1S
The description is as §1. In outline:
as §2

Substrate in series [6]: CC(=O)Nc1ccc(S)cc1
The description is as §1. A digest of the protocol:
as §2

Substrate in series [7]: Cc1ccc(S)cc1
Described as §1. In outline: as §2

Substrate in series [8]: COc1ccccc1S
The series is described as §1. A digest of the protocol:
as §2

Substrate in series [9]: Fc1ccc(S)cc1
The series is described as §1. In outline:
as §2

Substrate in series [10]: Sc1ccccc1
Described as §1. In outline:
as §2

Substrate in series [11]: Sc1ccccc1Br
Described as §1. In outline: as §2

Substrate in series [12]: COc1ccc(S)cc1
Described as §1. A digest of the protocol: as §2

Substrate in series [13]: Sc1cccc(Cl)c1
The description is as §1. A digest of the protocol:
as §2

Substrate in series [14]: COc1cccc(S)c1
Described as §1. A digest of the protocol:
as §2

As usually defined, the Km is the substrate concentration at which the rate is half of its maximum.

B1: Thiopurine S-methyltransferase (Homo sapiens), P51580 (protein)
chain: MDGTRTSLDIEEYSDTEVQKNQVLTLEEWQDKWVNGKTAFHQEQGHQLLKKHLDTFLKGKSGLRVFFPLCGKAVEMKWFADRGHSVVGVEISELGIQEFFTEQNLSYSEEPITEIPGTKVFKSSSGNISLYCCSIFDLPRTNIGKFDMIWDRGALVAINPGDRKCYADTMFSLLGKKFQYLLCVLSYDPTKHPGPPFYVPHAEIERLFGKICNIRCLEKVDAFEERHKSWGIDCLFEKLYLLTEK
For the protein B1, the Michaelis constant (Km) in series [1] amounted to 3.6 µM; in series [2], 6.5 µM; in series [3] it was 4.8 µM; in series [4], 7.8 µM; in [5], 2.5 µM; in [6], 2.1 µM. For the same protein, the Km in series [7] is 5.9 µM; in series [8], 2.6 µM; in series [9], 5.6 µM; in [10], 3.9 µM; in [11] it was 0.8 µM; in series [12] it was 3.2 µM. Besides, the Km in [13] was found to be 2.4 µM; in series [14], 2.1 µM.
